In ChEMBL document CHEMBL1914453, “1,1-Diarylalkenes as anticancer agents: dual inhibitors of tubulin polymerization and phosphodiesterase 4” (Bioorg Med Chem, 2011):

How the values were obtained:
PBMC = assay: Inhibition of LPS-induced TNFalpha production in human PBMC preincubated 1 hr prior to LPS stimulation measured after 18 to 20 hrs by ELISA; type: functional, cell-based
Method in brief: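 PBMC were isolated by Ficoll-Hypaque density centrifugation and plated at 2 × 10⁵ cells in triplicate. Compounds in DMSO (0.25% final) were added 1 h before stimulation with LPS from S. abortus equi at 1 ng/ml. After 18–20 h at 37 °C in 5% CO₂, supernatant TNF-α was measured by ELISA. IC50 values are means of at least three determinations.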

Phosphodiesterase 4 = Phosphodiesterase 4 (Homo sapiens, UniProt P27815+Q08499+Q07343+Q08493); assay: Inhibition of human PDE4 expressed in U937 cells using [3H]cAMP as substrate after 30 mins; details: u-937
Method in brief: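 PDE4 was purified from U937 human monocytic cells by gel filtration. Reactions ran in 50 mM Tris–HCl pH 7.5 with 5 mM MgCl₂, 1 µM cAMP and 10 nM [³H]-cAMP for 30 min at 30 °C. They were stopped by boiling, treated with snake venom (1 mg/ml) and separated on ion-exchange resin. Substrate consumption stayed below 15%. IC50 values are means of at least three determinations, with SEM.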

HCT-116 = assay: Cytotoxicity against human HCT116 cells assessed as reduction of [3H]thymidine incorporation after 72 hrs by scintillation counting; type: functional, cell-based
Method in brief: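 HCT-116 cells were seeded 24 h before compound and treated with serial dilutions in triplicate for 72 h at 37 °C. [³H]thymidine (1 µCi per well) was added for the last 6 h, and incorporation was read by scintillation counting. IC50 came from nonlinear sigmoidal regression (top 100%, bottom 0%, variable slope). Values are means of at least three independent determinations, with SEM from the individual IC50s.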

Plasma = assay: Stability in human plasma assessed as formation of (E/Z)-3-(3-Ethoxy-4-methoxyphenyl)-3-(3-hydroxy-4- methoxyphenyl)acrylonitrile […] by LC-MS/MS analysis; type: ADME, cell-free; details: 20 min
[1] = Inhibition of tubulin polymerization at 10 uM after 60 mins by spectrophotometry
[2] = Inhibition of tubulin polymerization at 5 uM after 60 mins by spectrophotometry

SMILES	IC50 (PBMC)	IC50 (Phosphodiesterase 4)	IC50 (HCT-116)	Stability (Plasma)	inhibition [1]	inhibition [2]
COc1cc(OC)cc(C(=CC(=O)O)c2ccc(OC)c(OC)c2)c1	> 10000 nM	> 10000 nM	> 10000 nM			
COc1ccc(C(=CC#N)c2ccc(OC)c(OC)c2)cc1OC	600 nM	310 nM	140 nM			
CC=C(c1ccc(OC)c(N)c1)c1ccc(OC)c(OCC)c1	2800 nM	590 nM	110 nM			
CCOc1cc(C(=CC#N)c2ccc(OC)c(OCC)c2)ccc1OC	48 nM	70 nM	440 nM			
CCOc1cc(C(=CC#N)c2ccc(OC)c(OC(=O)[C@H](C)N)c2)ccc1OC.Cl	57 nM	69 nM	17 nM	Unstable		
COc1cc(OC)cc(/C(=C\C#N)c2ccc(OC)c(OC)c2)c1	93 nM	150 nM	11 nM			
CCOc1cc(C(=CC#N)c2ccc(OC)c(O)c2)ccc1OC	44 nM	91 nM	15 nM			
C#CC=C(c1cc(OC)cc(OC)c1)c1ccc(OC)c(OC)c1	7200 nM	3500 nM	> 10000 nM			
CCOc1cc(C(=CC#N)c2ccc(OC)c(C)c2)ccc1OC	100 nM	82 nM	87 nM			
COc1cc(OC)cc(C(=Cc2ccccc2)c2ccc(OC)c(O)c2)c1	> 10000 nM	> 10000 nM	> 10000 nM			
CCOc1cc(C(=CC#N)c2cccc(OC)c2)ccc1OC	230 nM	110 nM	450 nM			
COc1cc(OC)cc(/C(=C/C#N)c2ccc(OC)c(OC)c2)c1	650 nM	730 nM	110 nM			
C=C(c1cc(OC)cc(OC)c1)c1ccc(OC)c(OC)c1	4800 nM	2200 nM	> 10000 nM			
COc1cc(OC)cc(C(=CCCN(C)C)c2ccc(OC)c(OC)c2)c1	> 10000 nM	> 10000 nM	> 10000 nM			
CCOc1cc(C(=CC#N)c2ccc(OC)c(OC(=O)[C@@H](N)C(C)C)c2)ccc1OC.Cl	67 nM	120 nM	22 nM	Unstable		
CCOc1cc(C(=CC#N)c2ccc(OC)c(OC(=O)N(C)C)c2)ccc1OC	240 nM	120 nM	> 10000 nM			
CCOc1cc(C(=CC#N)c2ccc(N(C)C)cc2)ccc1OC	130 nM	52 nM	31 nM			
COc1cc(OC)cc(C(=CC#N)c2ccc(OC)c(NC(C)=O)c2)c1	66 nM	> 10000 nM	92 nM		74%	46%
CCOc1cc(C(=CC#N)c2ccc(OC)c(F)c2)ccc1OC	31 nM	70 nM	130 nM			
C=C(c1ccc(OC)c(O)c1)c1ccc(OC)c(OCC)c1	29 nM	380 nM	36 nM			
CCOc1cc(C(=CC#N)c2ccc(OC)c(-n3cccc3)c2)ccc1OC	67 nM	70 nM	49 nM			
C=C(c1cc(OC)cc(OC)c1)c1ccc(OC)c(O)c1	3000 nM	> 10000 nM	21 nM			
COc1ccc(C(=CC#N)c2cc(OC)c(OC)c(OC)c2)cc1OC	540 nM	1800 nM	41 nM			
COc1ccc(C(=CC#N)c2cc(OC)c(OC)c(OC)c2)cc1N	200 nM	> 10000 nM	1.8 nM			

SMILES	IC50 (PBMC)	IC50 (Phosphodiesterase 4)	IC50 (HCT-116)	Stability (Plasma)	inhibition [1]	inhibition [2]
COc1cc(OC)cc(C(=CC#N)c2ccc(OC)c(N)c2)c1	11 nM	9800 nM	1.4 nM			76%
COc1cccc(C(=CC#N)c2ccc(OC)c(OC)c2)c1	660 nM	160 nM	310 nM			
COc1cc(OC)cc(C(=CC#N)c2ccc(OC)c(OC)c2)c1	270 nM	350 nM	18 nM		84%	65%
CCOc1cc(C(=CC#N)c2ccc(S(C)(=O)=O)cc2)ccc1OC	130 nM	200 nM	> 10000 nM			
CC=C(c1cc(OC)cc(OC)c1)c1ccc(OC)c(OC)c1	2600 nM	1500 nM	480 nM			
COc1ccc(/C=C\c2cc(OC)c(OC)c(OC)c2)cc1O [COMBRETASTATIN A4]	11 nM	> 10000 nM	0.74 nM			88%
COC=C(c1cc(OC)cc(OC)c1)c1ccc(OC)c(OC)c1	6300 nM	3600 nM	> 10000 nM			
CC=C(c1cc(OC)cc(OC)c1)c1ccc(OC)c(O)c1	150 nM	> 10000 nM	30 nM			
CCOc1cc(C(=C(F)F)c2ccc(OC)c(O)c2)ccc1OC	54 nM	360 nM	74 nM			
COC(=O)C=C(c1cc(OC)cc(OC)c1)c1ccc(OC)c(OC)c1	5400 nM	1300 nM	> 10000 nM			
CCOc1cc(C(=CC#N)c2ccc(NC)cc2)ccc1OC	140 nM	41 nM	55 nM			
COc1ccc(C(=CC#N)c2ccc(OC)c(OC)c2)cc1	350 nM	190 nM	24 nM			
CCOc1cc(C(=CC#N)c2ccc(OC)c(OC(=O)CN)c2)ccc1OC.Cl	58 nM	49 nM	19 nM	Unstable		
COc1cc(C(=CC#N)c2cc(OC)c(OC)c(OC)c2)cc(OC)c1OC	870 nM	2400 nM	> 10000 nM			
COc1cc(OC)cc(C(=CC#N)c2ccc(OC)c(O)c2)c1	1.2 nM	2400 nM	2.5 nM			77%
COc1cc(OC)cc(C(=CC#N)c2ccccc2)c1	2400 nM	1900 nM	970 nM			
CCC=C(c1cc(OC)cc(OC)c1)c1ccc(OC)c(OC)c1	> 10000 nM	2000 nM	> 10000 nM			
COc1ccc(C(=CC#N)c2cc(OC)cc(OC)c2)cc1	440 nM	3800 nM	1.2 nM			
C=C(c1ccc(OC)c(N)c1)c1ccc(OC)c(OCC)c1	380 nM	680 nM	38 nM			
COc1cccc(C(=CC#N)c2cc(OC)cc(OC)c2)c1	290 nM	3400 nM	15 nM		88%	67%
C=C(c1cc(OC)cc(OC)c1)c1ccc(OC)c(N)c1	330 nM	> 10000 nM	13 nM			
COc1cc(OC)cc(C(=CC(N)=O)c2ccc(OC)c(OC)c2)c1	5500 nM	6700 nM	> 10000 nM			
CCOc1cc(C(=CC#N)c2ccc(OC)c(OC)c2)ccc1OC	180 nM	83 nM	200 nM			
COc1cc(OC)cc(C(=CC(C)=O)c2ccc(OC)c(OC)c2)c1	750 nM	140 nM	> 10000 nM			
